Source: ChEMBL document CHEMBL1131514, “A novel series of 6-methoxy-1H-benzotriazole-5-carboxamide derivatives with dual antiemetic and gastroprokinetic activities” (1998)

Legend:
[1] = test system: Rattus norvegicus; test: Compound was tested for its effect on the gastric emptying rate of phenol red semisolid meal through the stomach at oral dose of 3.0 mg/kg in rats.; type: functional
How it was run: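 Rats dosed orally at 3.0 mg/kg, with a 0.5% tragacanth control group. Gastric emptying of a phenol red semisolid meal was measured and expressed as percentage enhancement relative to the control group mean. Significance was tested against control.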

[2] = test system: Canis familiaris; test: Antiemetic activity was evaluated in vivo by the suppression of apomorphine-induced emesis in dogs at oral dose of 1.0 mg/kg; type: functional, Canis lupus familiaris
[3] = test system: Canis familiaris; test: Tested in vivo for effective dose required for suppression of apomorphine-induced emesis in dog […]; type: functional; conditions: Canis lupus familiaris

| Compound | Gastric emptying [1] [%] | Antiemetic activity [2] [%] | ED50 [3] [mg/kg] |
| --- | --- | --- | --- |
| CCOc1cc2[nH]nnc2cc1C(=O)NC1CCCCN(CC)C1 (stereo unspecified) | 18 | 15 |  |
| CCN1CCCCC(NC(=O)c2cc3nnn(C(C)C)c3cc2OC)C1 (stereo unspecified) | 16 | 94 |  |
| CCN1CCCCC(NC(=O)c2cc3nnn(CC4CC4)c3cc2OC)C1 (stereo unspecified) | 34 | 74 |  |
| COc1cc2[nH]nnc2cc1C(=O)NC1CCCCN(C)C1 (stereo unspecified) | 20 | 46 |  |
| O=c1[nH]c2ccccc2n1CCCN1CCC(n2c(=O)[nH]c3cc(Cl)ccc32)CC1 [DOMPERIDONE] | 0 | 100 | 0.02 |
| CCCN1CCCCC(NC(=O)c2cc3[nH]nnc3cc2OC)C1 (stereo unspecified) | 17 | 63 |  |
| CCN(CC)CCNC(=O)c1cc(Cl)c(N)cc1OC [METOCLOPRAMIDE] | 39 | 86 | 0.45 |
| COc1cc2[nH]nnc2cc1C(=O)NC1CCCCN(C(C)C)C1 (stereo unspecified) | 31 | 15 |  |
| CCN1CCCCC(NC(=O)c2cc3nnn(C)c3cc2OC)C1 (stereo unspecified) | 49 | 77 |  |
| CCOc1cc(N)c(Cl)cc1C(=O)NCC1CN(Cc2ccc(F)cc2)CCO1 (stereo unspecified) [MOSAPRIDE] | 70 | 8 | > 10 |
| CCCn1nnc2cc(C(=O)NC3CCCCN(CC)C3)c(OC)cc21 (stereo unspecified) | 29 | 89 |  |
| CCN1CCCC(NC(=O)c2cc3[nH]nnc3cc2OC)C1 (stereo unspecified) |  | 31 |  |
| CCN1CCCCCCC(NC(=O)c2cc3[nH]nnc3cc2OC)C1 (stereo unspecified) | 46 | 100 | 0.1 |
| CCN1CCCCC(NC(=O)c2cc3nnn(CC)c3cc2OC)C1 (stereo unspecified) | 31 | 89 |  |
| CCN1CCCCCCCC(NC(=O)c2cc3[nH]nnc3cc2OC)C1 (stereo unspecified) | 31 | 22 |  |
| CCN1CCCCC(NC(=O)c2cc3[nH]nnc3cc2OC)C1 (stereo unspecified) | 28 | 100 | 0.08 |
| CCN1CCCCC(NC(=O)c2ccc3[nH]nnc3c2OC)C1 (stereo unspecified) | 11 | 50 |  |
| CCN1CCCCCC(NC(=O)c2cc3[nH]nnc3cc2OC)C1 (stereo unspecified) | 21 | 100 | 0.19 |
